# Results as given in article PMC4969713 (Journal of Alzheimer's Disease, 2016).
# Structures can show the parent of a compound that is named as a salt.
# What was measured:
# CYP2C19 = CYP2C19 (Homo sapiens, UniProt P33261); test: Metabolism by recombinant CYP2C19; format: in vitro ADME
# guinea pigs = test: Q-T interval, guinea pigs; format: in vivo; conditions: 10 mg/kg IP
# H1 receptor = H1 receptor (Homo sapiens, UniProt P35367); test: Histamine-induced Ca2+ mobilization in SK-N-SH cells; format: cell-based
# Sequence of H1 receptor (P35367 whole entry): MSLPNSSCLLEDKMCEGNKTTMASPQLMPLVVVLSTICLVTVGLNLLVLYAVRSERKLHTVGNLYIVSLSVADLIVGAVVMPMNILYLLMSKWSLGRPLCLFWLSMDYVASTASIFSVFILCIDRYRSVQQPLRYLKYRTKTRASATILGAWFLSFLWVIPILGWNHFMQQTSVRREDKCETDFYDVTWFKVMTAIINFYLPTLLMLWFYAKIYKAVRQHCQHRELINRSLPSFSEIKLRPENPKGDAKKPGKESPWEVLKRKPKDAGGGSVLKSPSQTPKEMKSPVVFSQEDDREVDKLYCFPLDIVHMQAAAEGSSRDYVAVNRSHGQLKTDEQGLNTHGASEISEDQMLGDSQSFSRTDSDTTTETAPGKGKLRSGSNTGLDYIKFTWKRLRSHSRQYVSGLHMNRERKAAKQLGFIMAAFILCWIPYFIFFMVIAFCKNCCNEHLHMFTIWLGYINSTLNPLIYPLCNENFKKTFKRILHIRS
# In short: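 SK-N-SH cells challenged with 10μM histamine; transient rise in intracellular free Ca2+ recorded as the response, with test compound examined for blockade of this histamine-evoked signal.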
# [1] = Stability in monkey blood plasma; format: in vitro ADME; conditions: 30-min incubation, room temperature
# 5-HT2B receptor = 5-HT2B receptor (Rattus norvegicus, UniProt P30994); test: Rat stomach fundus contraction assay
# Sequence of 5-HT2B receptor (P30994 whole entry): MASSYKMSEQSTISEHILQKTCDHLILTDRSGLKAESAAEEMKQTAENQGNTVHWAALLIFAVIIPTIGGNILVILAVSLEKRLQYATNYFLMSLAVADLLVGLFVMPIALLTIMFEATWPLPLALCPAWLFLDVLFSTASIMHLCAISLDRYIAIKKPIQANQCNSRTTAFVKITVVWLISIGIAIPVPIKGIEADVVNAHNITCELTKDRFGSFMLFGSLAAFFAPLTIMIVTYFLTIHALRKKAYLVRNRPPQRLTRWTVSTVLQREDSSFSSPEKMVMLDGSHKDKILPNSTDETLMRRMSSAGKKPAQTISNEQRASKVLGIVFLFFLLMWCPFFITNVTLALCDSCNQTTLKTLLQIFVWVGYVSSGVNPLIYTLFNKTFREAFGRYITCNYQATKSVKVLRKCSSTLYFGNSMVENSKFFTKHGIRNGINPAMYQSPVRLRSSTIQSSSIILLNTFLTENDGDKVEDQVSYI
# [2] = Brain/plasma/CSF distribution in Sprague Dawley rats; format: in vivo
# healthy volunteers = test: Phase I tolerability, healthy volunteers; format: in vivo, human
# In short: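 Healthy volunteers received single oral doses. Venous blood was drawn through an IV catheter before dosing and at several time points after. Urine was collected before dosing and at 4 h and 24 h after. Systolic and diastolic pressure and heart rate were monitored.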
# hERG potassium channel = hERG potassium channel (Homo sapiens, UniProt Q12809); test: hERG single cell patch clamp in HEK cells
# Sequence of hERG potassium channel (Q12809 whole entry): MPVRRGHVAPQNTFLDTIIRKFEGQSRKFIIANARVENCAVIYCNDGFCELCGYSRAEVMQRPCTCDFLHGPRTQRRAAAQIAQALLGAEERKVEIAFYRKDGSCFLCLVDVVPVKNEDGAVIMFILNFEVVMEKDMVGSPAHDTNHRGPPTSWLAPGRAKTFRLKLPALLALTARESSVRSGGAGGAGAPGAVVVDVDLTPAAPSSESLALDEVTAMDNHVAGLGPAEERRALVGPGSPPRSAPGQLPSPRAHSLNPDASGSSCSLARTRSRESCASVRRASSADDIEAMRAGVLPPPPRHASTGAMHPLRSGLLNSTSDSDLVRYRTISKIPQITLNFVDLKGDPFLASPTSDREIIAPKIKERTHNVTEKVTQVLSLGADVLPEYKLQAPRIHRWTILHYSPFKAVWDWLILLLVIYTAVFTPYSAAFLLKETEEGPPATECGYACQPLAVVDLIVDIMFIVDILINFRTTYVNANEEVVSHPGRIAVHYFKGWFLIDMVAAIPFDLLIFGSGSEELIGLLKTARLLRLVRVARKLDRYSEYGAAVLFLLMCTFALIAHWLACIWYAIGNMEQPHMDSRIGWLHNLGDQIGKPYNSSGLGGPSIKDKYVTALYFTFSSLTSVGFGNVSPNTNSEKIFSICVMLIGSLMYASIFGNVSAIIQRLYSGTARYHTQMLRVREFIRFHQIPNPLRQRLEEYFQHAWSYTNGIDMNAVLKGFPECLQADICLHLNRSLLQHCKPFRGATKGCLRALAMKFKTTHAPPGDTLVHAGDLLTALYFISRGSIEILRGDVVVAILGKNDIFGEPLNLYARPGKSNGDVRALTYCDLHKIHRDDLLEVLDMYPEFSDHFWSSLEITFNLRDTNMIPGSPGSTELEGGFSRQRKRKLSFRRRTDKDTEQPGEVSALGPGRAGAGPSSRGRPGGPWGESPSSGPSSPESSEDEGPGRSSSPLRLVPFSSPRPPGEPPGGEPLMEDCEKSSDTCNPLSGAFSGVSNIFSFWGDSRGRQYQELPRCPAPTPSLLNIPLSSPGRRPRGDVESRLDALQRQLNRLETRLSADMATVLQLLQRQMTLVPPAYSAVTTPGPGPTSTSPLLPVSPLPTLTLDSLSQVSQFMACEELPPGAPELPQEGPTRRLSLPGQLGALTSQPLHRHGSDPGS
# CYP3A4 = CYP3A4 (Homo sapiens, UniProt P08684); test: Metabolism by recombinant CYP3A4; format: in vitro ADME
# Sequence of CYP3A4 (P08684 whole entry): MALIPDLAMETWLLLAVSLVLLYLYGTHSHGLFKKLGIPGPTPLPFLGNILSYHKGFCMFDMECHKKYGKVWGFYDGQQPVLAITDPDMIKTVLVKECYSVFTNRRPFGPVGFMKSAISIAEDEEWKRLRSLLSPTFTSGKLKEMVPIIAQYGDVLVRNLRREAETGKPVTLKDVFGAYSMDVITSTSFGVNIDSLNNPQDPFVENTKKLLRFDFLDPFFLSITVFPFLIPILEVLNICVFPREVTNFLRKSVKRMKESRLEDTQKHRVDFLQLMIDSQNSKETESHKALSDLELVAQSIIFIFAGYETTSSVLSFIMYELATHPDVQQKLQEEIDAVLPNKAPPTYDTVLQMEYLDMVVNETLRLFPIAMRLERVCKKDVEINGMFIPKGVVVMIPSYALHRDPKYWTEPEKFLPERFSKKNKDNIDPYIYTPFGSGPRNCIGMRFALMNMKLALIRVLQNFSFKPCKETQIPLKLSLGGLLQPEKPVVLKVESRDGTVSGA
# [3] = Median lethal dose after single administration; parameters: species or system mice; conditions: male, CD1, mouse, in vivo
# In short: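 Male CD1 mice received a single dose of test compound in saline, IP at 80–200 mg/kg or orally at 200–700 mg/kg. Each dose went to a separate group (n = 6). LD50 with standard error was derived by probit analysis.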
# [4] = target: human recombinant H2 receptors (Homo sapiens, UniProt P25021); test: Amthamine-induced cAMP accumulation in CHO-K1 cells; format: cell-based
# Sequence of human recombinant H2 receptors (P25021 whole entry): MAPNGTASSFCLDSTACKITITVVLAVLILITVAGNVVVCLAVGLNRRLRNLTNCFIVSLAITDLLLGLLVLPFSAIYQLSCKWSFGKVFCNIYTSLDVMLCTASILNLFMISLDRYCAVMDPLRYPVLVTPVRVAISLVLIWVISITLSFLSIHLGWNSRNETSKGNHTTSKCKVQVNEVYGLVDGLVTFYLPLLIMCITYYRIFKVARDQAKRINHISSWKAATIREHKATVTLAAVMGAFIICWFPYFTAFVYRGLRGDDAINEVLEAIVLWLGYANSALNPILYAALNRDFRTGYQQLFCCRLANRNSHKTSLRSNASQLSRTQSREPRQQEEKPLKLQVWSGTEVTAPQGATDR
# In short: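 CHO-K1 cells exogenously expressing recombinant human H2 receptor were stimulated with 50 nM amthamine. Intracellular cAMP accumulation was registered, and blockade of this response by test compound was measured.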
# male BALB/c mice = test: Novel object recognition, MK-801-induced; format: in vivo; conditions: 0.2 mg/kg MK-801; memantine 10 mg/kg; SB-742457 0.2 or 1.0 mg/kg
# In short: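 All drugs were dissolved in saline and given IP; control animals received saline vehicle. Each group had at least 8 male BALB/c mice. Read-out was novel object recognition index, reported as mean ± SE.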
# [5] = test system: rhesus macaques (Macaca Mulatta); test: 30 days toxicity, monkeys; format: in vivo; conditions: 5 mg/kg PO daily
# BALB/c mice [6] = test: Morris water maze, scopolamine-induced amnesia; format: in vivo; conditions: IP; AVN-101 0.2 mg/kg; Tacrine 3 mg/kg; donepezil 1 mg/kg; scopolamine 1.5 mg/kg
# In short: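 Scopolamine-induced amnesia model in male BALB/c mice. Read-out was time spent in the quadrant where the escape platform had been during the two preceding training days, reported as mean ± SE.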
# Wistar rats = test: 30 days toxicity, rats; format: in vivo; conditions: 0.5, 5 and 25 mg/kg PO daily
# In short: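 Wistar rats were randomised to vehicle, 0.5, 5 or 25 mg/kg, with 10 males and 10 females per group. Read-outs were body weight, plasma biochemistry markers, and macro- and microscopic observations.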
# BALB/c mice [7] = test: Tail suspension test; format: in vivo; conditions: AVN-101 0.05 mg/kg IP once daily for 4 days
# In short: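 Test compound dissolved in saline, injected IP into BALB/c mice once daily for 4 days, last injection 5 min before tail suspension; vehicle (saline) controls; fluoxetine and desipramine 15 mg/kg IP as positive controls, last dose 30 min before test. Immobility measured; at least 8 animals per group; Student t-test.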
# [8] = test system: outbreed male and female rats; test: Reproductive toxicology in rats; format: in vivo
# In short: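 Outbred male and female rats weighing 220–250 g received test compound in 0.9% physiological solution intragastrically at 1.0 or 25.0 mg/kg. Assessments covered embryotoxicity, offspring development, mating and fertilization capability, and reproductive function.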
# [9] = Dialysis of diluted rat plasma against rat brain homogenate; format: in vitro ADME; conditions: 1μM AVN-101 in 20% plasma vs brain homogenate
# In short: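 A 48-well semi-permeable-membrane dialysis plate was used. Donor chamber held 20% rat plasma diluted in PBS with 1 μM test compound; acceptor chamber held rat brain homogenate. Both chambers were sampled at several time points, and samples were matrix-equilibrated by cross-adding the opposite matrix. Membrane-permeability controls used 20% plasma in both chambers or PBS in both chambers.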
# [10] = Sprague Dawley, rat, CSF, iv, 2 mg/kg
# [11] = Sprague Dawley, rat, brain, iv, 2 mg/kg
# [12] = Sprague Dawley, rat, plasma, iv, 2 mg/kg
# Sequence of CYP2C19 (P33261 whole entry): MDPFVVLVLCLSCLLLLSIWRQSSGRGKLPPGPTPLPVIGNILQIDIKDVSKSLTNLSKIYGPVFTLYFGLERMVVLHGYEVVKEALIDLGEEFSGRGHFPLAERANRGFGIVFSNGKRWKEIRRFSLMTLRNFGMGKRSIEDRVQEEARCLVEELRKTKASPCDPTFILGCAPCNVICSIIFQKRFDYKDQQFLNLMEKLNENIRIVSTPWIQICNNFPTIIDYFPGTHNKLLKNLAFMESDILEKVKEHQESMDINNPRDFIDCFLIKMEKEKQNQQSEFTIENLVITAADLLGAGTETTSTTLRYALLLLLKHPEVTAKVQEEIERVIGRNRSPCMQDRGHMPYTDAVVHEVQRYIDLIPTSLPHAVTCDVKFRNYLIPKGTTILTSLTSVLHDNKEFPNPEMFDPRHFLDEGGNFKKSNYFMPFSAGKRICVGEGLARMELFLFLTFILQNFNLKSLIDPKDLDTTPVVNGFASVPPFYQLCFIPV
smiles,measurement,setting,value
"Cc1ccc2c(c1)c1c(n2CCc2ccccc2)CCN(C)C1 [AVN-101, 2,8-dimethyl-5-penethyl-2,3,4,5-tetra-hydro-1h-pyrido[[4,3-B]]indole hydrochloride]","remaining at 0.5 h, 2 µM",CYP2C19,1%
same,increase in the QT interval over vehicle,guinea pigs,≤ 10%
same,receptor activation,H1 receptor,activated neither H1 nor H2 receptors
same,blockade of agonist-induced cell response,"H1 receptor; 10μM histamine, Ca2+ mobilization",effectively blocked
same,residual amount of original compound,[1],45%
same,blockade of α methyl-serotonin-induced fundus contraction,5-HT2B receptor,effectively blocking
same,agonistic activity (fundus contraction),5-HT2B receptor; AVN-101 alone,lacked intrinsic agonistic activity
same,binding to blood cells,"[2]; IV 2 mg/kg, 5 min after injection",low binding capacity
same,Vss_obs,"[2]; Plasma, IV 2 mg/kg",11.6136 L/kg
same,AUC(0-inf),[2]; [10],0.0317 µg·h/mL
same,AUC(0-t),[2]; [10],0.0253 µg·h/mL
same,Cmax,[2]; [10],0.011 µg/mL
same,half-life,[2]; [10],1.62 h
same,k el,[2]; [10],0.000118 s⁻¹
same,AUC(0-inf),[2]; [11],8.96 µg·h/mL
same,AUC(0-t),[2]; [11],8 µg·h/mL
same,Cmax,[2]; [11],4.67 µg/mL
same,Tmax,[2]; [11],4.8 min
same,half-life,[2]; [11],1.26 h
same,k el,[2]; [11],0.000153 s⁻¹
same,AUC(0-inf),[2]; [12],0.522 µg·h/mL
same,AUC(0-t),[2]; [12],0.376 µg·h/mL
same,C0,[2]; [12],0.308 µg/mL
same,Cmax,[2]; [12],0.274 µg/mL
same,Tmax,[2]; [12],4.98 min
same,Vd,[2]; [12],13.2 L/kg
same,clearance,[2]; [12],3.83 L/h/kg
same,half-life,[2]; [12],2.39 h
same,k el,[2]; [12],8e-05 s⁻¹
same,sleepiness,"healthy volunteers; 20 mg, 8 volunteers per group",3 volunteers
same,adverse effects,"healthy volunteers; 20 mg, first half of the day",some adverse effects were detected in five volunteers
same,"blood pressure, one person","healthy volunteers; 20 mg, 141/88 before to 157/87 (2 h–4 h) and 155/77 (6 h–7.5 h)",transient increase in systolic pressure
same,QT interval in ECG,"healthy volunteers; 2, 4, 10, 20 mg single PO dose",No QT interval prolongation
same,biochemical and clinical parameters of blood and urine,healthy volunteers; all dose groups,in a normal range
same,tolerability,"healthy volunteers; orally, doses of up to 20 mg daily",well tolerated
same,IC50,hERG potassium channel,0.58 µM
same,"remaining at 0.5 h, 2 µM",CYP3A4,2%
same,LD50 at 2 weeks,[3]; ip,105 ± 5 mg/kg
same,LD50 at 2 weeks,[3]; po,331 ± 101 mg/kg
same,receptor activation,[4],activated neither H1 nor H2 receptors
same,blockade of agonist-induced cell response,"[4]; 50 nM amthamine, cAMP accumulation",effectively blocked
same,effect on deficit in novel object recognition,male BALB/c mice,partially reverse
same,signs of toxicity,[5],did not show any signs of toxicity
same,effect on scopolamine-induced amnesia (time in platform quadrant),BALB/c mice [6],effectively reversed
same,signs of toxicity,Wistar rats,No signs of toxicity
same,decrease in immobility time,BALB/c mice [7],comparable to that observed with either Fluoxetine or Desipramine
same,"reproductive function, male rats",[8]; 1.0 and 25.0 mg/kg intragastrically daily for 48 days,no reproductive function alteration
same,effect in female rats dosed prior to pairing,[8]; daily for 15 days prior to pairing,reduction in the body mass increase of the pregnant rats and their posterity
same,embryotoxic / teratogenic effect,"[8]; doses up to 25.0 mg/kg, male or female",neither embryotoxic nor teratogenic effect
same,concentration in brain-containing chamber vs plasma chamber,[9],never exceeds that of the plasma chamber
